Consider eight compounds from ChEMBL document CHEMBL1132569.

Test [1] has as its target T1, Muscarinic acetylcholine receptor M4 (Homo sapiens) (UniProt P08173).
T1 sequence (whole entry): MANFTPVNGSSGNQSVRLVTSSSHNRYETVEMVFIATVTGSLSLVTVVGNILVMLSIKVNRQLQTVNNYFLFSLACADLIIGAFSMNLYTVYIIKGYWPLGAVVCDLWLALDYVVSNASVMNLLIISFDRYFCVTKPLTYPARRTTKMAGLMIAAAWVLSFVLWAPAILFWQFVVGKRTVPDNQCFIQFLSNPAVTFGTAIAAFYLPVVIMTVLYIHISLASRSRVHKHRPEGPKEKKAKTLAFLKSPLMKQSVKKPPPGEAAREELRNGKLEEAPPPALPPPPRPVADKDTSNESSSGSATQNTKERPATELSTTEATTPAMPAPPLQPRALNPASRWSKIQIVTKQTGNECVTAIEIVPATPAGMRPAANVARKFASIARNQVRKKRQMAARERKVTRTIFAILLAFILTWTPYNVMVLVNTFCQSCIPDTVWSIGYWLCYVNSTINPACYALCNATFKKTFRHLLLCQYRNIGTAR
As to the kind of experiment: Binding affinity at the NMS liganded human muscarinic acetylcholine receptor M4 was estimated as log affinity (log1/M). In short, it runs like this:
(§1)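 Equilibrium runs were ≥2 h with 2 × 10⁻⁴ M GTP and 0.1–0.7 nM ³H-NMS. Nonspecific binding was defined with 10⁻⁶ M QNB, and bound ligand was filtered and counted. Log affinities came from semiquantitative plus off-rate, quantitative equilibrium, or nonequilibrium assays, fitted by nonlinear least squares to the allosteric ternary complex model.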

The target of test [2] is T1, Muscarinic acetylcholine receptor M4 (Homo sapiens). As to the kind of experiment: Binding affinity at the unliganded human muscarinic acetylcholine receptor M4 was estimated as log affinity (log1/M). Summed up:
as §1

For test [3] the target is unchanged. As to the kind of experiment: Cooperativity with NMS at human muscarinic acetylcholine receptor M4. In short, it runs like this: (§2)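 Equilibrium ³H-NMS binding in CHO membranes expressing human m1–m5 receptors was measured with and without ACh, alone and with three agent concentrations. Data were converted to affinity ratios, meaning apparent primary-ligand affinity with agent divided by affinity without it.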

For test [4] the target is unchanged. In words: Cooperativity with acetylcholine at human muscarinic acetylcholine receptor M4. Summed up: as §2
For test [5], the target named is Muscarinic acetylcholine receptor M3 (Homo sapiens) (UniProt P20309). As to the kind of experiment: Cooperativity with NMS at human muscarinic acetylcholine receptor M3. In short, it runs like this: as §2
The target is the same in test [6]. As to the kind of experiment: Cooperativity with acetylcholine at human muscarinic acetylcholine receptor M3. In short, it runs like this:
as §2

For test [7] the target is unchanged. As to the kind of experiment: Binding affinity at the NMS liganded human muscarinic acetylcholine receptor M3 was estimated as log affinity (log1/M). Summed up:
as §1

The target is the same in test [8]. In words: Binding affinity at the unliganded human muscarinic acetylcholine receptor M3 was estimated as log affinity (log1/M). In short, it runs like this: as §1
Test [9] concerns the target T2, Muscarinic acetylcholine receptor M2 (Homo sapiens) (UniProt P08172).
T2 sequence (whole entry): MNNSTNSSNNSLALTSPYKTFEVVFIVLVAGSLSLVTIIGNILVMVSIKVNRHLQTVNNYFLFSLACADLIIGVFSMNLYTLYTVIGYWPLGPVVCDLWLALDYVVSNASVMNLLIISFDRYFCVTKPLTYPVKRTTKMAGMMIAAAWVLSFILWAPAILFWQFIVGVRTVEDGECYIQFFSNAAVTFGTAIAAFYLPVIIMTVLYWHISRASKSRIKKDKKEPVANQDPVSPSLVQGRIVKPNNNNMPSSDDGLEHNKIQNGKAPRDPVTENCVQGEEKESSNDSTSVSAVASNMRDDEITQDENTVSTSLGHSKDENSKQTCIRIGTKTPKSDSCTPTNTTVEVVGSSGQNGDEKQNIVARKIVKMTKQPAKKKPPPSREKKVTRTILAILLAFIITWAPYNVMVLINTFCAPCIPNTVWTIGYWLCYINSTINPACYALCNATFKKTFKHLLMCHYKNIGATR
As to the kind of experiment: Binding affinity at the NMS liganded human muscarinic acetylcholine receptor M2 was estimated as log affinity (log1/M). In short, it runs like this:
as §1

Test [10] has as its target T2, Muscarinic acetylcholine receptor M2 (Homo sapiens). In words: Binding affinity at the unliganded human muscarinic acetylcholine receptor M2 was estimated as log affinity (log1/M). Summed up: as §1
Test [11] shares this target. In words: Cooperativity with NMS at human muscarinic acetylcholine receptor M2. Summed up:
as §2

Test [12] has the same target. As to the kind of experiment: Cooperativity with acetylcholine at human muscarinic acetylcholine receptor M2. In short, it runs like this: as §2
Test [13] deals with T3, Muscarinic acetylcholine receptor M1 (Homo sapiens) (UniProt P11229).
T3 sequence (whole entry): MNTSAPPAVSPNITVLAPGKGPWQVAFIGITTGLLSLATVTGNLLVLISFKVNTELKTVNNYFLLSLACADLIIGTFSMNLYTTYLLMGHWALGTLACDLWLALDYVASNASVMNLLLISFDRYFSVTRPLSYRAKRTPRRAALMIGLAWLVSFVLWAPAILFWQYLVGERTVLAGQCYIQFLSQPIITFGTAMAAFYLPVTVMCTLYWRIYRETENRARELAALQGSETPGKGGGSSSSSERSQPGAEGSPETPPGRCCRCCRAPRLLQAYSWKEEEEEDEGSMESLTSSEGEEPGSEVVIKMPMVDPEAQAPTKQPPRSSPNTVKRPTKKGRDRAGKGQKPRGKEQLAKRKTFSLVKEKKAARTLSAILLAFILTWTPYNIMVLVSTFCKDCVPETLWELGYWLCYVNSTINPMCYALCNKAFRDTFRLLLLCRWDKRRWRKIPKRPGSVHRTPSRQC
In words: Binding affinity at the NMS liganded human muscarinic acetylcholine receptor M1 was estimated as log affinity (log1/M). Summed up: as §1

The target of test [14] is T3, Muscarinic acetylcholine receptor M1 (Homo sapiens). In words: Binding affinity at the unliganded human muscarinic acetylcholine receptor M1 was estimated as log affinity (log1/M). In short, it runs like this: as §1
Test [15] shares this target. In words: Cooperativity with NMS at human muscarinic acetylcholine receptor M1. In short, it runs like this:
as §2

Test [16] shares this target. In words: Cooperativity with acetylcholine at human muscarinic acetylcholine receptor M1. Summed up: as §2

Muscarinic acetylcholine receptor M3 (Homo sapiens), sequence (P20309 whole entry, looked up): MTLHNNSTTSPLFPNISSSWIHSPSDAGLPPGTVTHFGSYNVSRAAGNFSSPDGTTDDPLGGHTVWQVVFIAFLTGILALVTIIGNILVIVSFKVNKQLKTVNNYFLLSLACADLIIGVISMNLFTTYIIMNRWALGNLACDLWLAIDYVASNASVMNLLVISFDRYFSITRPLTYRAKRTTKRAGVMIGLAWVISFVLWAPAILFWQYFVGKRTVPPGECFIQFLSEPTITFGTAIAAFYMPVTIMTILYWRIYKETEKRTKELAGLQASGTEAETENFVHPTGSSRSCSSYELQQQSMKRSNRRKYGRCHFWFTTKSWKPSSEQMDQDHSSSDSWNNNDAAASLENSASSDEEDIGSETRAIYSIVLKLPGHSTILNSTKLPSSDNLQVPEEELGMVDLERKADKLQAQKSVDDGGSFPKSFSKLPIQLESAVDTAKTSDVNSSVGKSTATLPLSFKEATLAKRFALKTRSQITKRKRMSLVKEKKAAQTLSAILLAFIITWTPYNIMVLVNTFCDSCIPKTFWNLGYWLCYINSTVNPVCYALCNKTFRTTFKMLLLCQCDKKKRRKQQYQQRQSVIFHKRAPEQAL

As to `C#CC[N+]12CC[C@@]34c5ccccc5N5C(=O)C[C@@H]6OCC=C(C1)[C@H](C[C@@H]32)[C@@H]6[C@H]54` (stereo partly drawn), the Affinity in test [1] is 5; in [2] it was 4.8; in [7] it was 4.5; in test [8], 4.7; in test [9] it was 5.4; in test [10], 5.2. Further, the Affinity in test [13] is 4.7; in [14], 5.2. In addition, the Cooperativity in test [3] is 2; in test [4], 0.8; in [5] it was 0.8; in test [6] it was below 0.2; in test [11], 2; in [12], below 0.2. Besides, the Cooperativity is 0.8 in test [15] and below 0.2 in test [16].
Take `O=C1C[C@@H]2OCC=C3C[N+]4(CC5CCCCC5)CC[C@]56c7ccccc7N1[C@H]5[C@H]2[C@H]3C[C@@H]64` (stereo partly drawn): the Affinity is 4.8 in test [1]; 4.5 in [2]; 4.1 in test [7]; 4 in test [8]; 5.5 in test [9]; below 4.9 in test [10]. Further, the Affinity is 4.8 in [13] and below 4.6 in [14]. In addition, the Cooperativity was 2 in test [3]; below 0.2 in [4]; 2 in test [5]; below 0.2 in test [6]; above 2 in [11]; below 0.2 in test [12]. Also, the Cooperativity in test [15] is 2; in [16], below 0.2.
In the case of `CCC[N+]12CC[C@@]34c5ccccc5N5C(=O)C[C@@H]6OCC=C(C1)[C@H](C[C@@H]32)[C@@H]6[C@H]54` (stereo partly drawn), the Affinity was 4.9 in test [1]; 5.2 in [2]; 4.5 in [7]; 5 in [8]; 5.5 in test [9]; 5.2 in test [10]. Besides, the Affinity was 4.8 in test [13] and 5.2 in [14]. The Cooperativity in test [3] was 0.8; in test [4] it was below 0.2; in test [5], 0.8; in [6] it was below 0.2; in test [11], 2; in test [12] it was below 0.2. Further, the Cooperativity in test [15] is 0.8; in test [16], below 0.2.
With `O=C1C[C@@H]2OCC=C3C[N+]4([O-])CC[C@]56c7ccccc7N1[C@H]5[C@H]2[C@H]3C[C@@H]64` (stereo partly drawn), the Affinity in test [1] is 4.1; in test [2] it was below 3.8; in test [7], 3.9; in test [8], below 3.9; in test [9], 4.4; in test [10] it was below 4.1. Besides, the figures for the Affinity in test [13] and in [14] were 3.8 and below 3.6, respectively. The Cooperativity was 2 in test [3]; 0.8 in [4]; 2 in test [5]; 0.8 in test [6]; above 2 in [11]; 0.8 in test [12]. In addition, the Cooperativity amounted to 2 in test [15] and 0.8 in test [16].
`CC[N+]12CC[C@@]34c5ccccc5N5C(=O)C[C@@H]6OCC=C(C1)[C@H](C[C@@H]32)[C@@H]6[C@H]54` (stereo partly drawn): the Affinity in [1] was 4.9; in test [2] it was 4.3; in [7], 4.2; in test [8] it was 4.2; in test [9] it was 5.2; in test [10], 4.7. For the same compound, the Affinity was 4.6 in [13] and below 4.5 in [14]. Besides, the Cooperativity in [3] was above 2; in [4], below 0.2; in [5], 1.19; in test [6], 0.8; in [11], above 2; in test [12] it was below 0.2. The results for the Cooperativity in [15] and in test [16] were 2 and 0.8, respectively.
As to `O=C1C[C@@H]2OCC=C3C[N+]4(Cc5ccc([N+](=O)[O-])cc5)CC[C@]56c7ccccc7N1[C@H]5[C@H]2[C@H]3C[C@@H]64` (stereo partly drawn), the Affinity was 5.4 in [1]; 5 in test [2]; 4.6 in test [7]; 4.6 in [8]; 5.6 in test [9]; 4.8 in [10]. The results for the Affinity in test [13] and in test [14] were 5.3 and below 4.8, respectively. The Cooperativity in [3] was above 2; in test [4], below 0.2; in test [5] it was 1.19; in test [6], 0.8; in [11], above 2; in test [12] it was below 0.2. Moreover, the Cooperativity is above 2 in test [15] and 0.8 in [16].
As for `O=C1C[C@@H]2OCC=C3C[N+]4(CCc5ccccc5)CC[C@]56c7ccccc7N1[C@H]5[C@H]2[C@H]3C[C@@H]64` (stereo partly drawn), the Affinity was 5.5 in test [1]; 5.2 in test [2]; 4.6 in [7]; 4.8 in test [8]; 5.7 in test [9]; 5.3 in test [10]. The Affinity in [13] and in [14] was 4.9 in each case. The Cooperativity is 2 in [3]; below 0.2 in test [4]; 0.8 in [5]; below 0.2 in test [6]; above 2 in test [11]; below 0.2 in [12]. The Cooperativity in test [15] is 1.19; in test [16], below 0.2.
For `N#CC[N+]12CC[C@@]34c5ccccc5N5C(=O)C[C@@H]6OCC=C(C1)[C@H](C[C@@H]32)[C@@H]6[C@H]54` (stereo partly drawn), the Affinity in test [1] is 4.8; in test [2], below 4.4; in test [7], 4.2; in test [8], below 3.9; in [9], 5.1; in test [10] it was 4.5. Moreover, the Affinity in test [13] was 4.3; in test [14] it was below 4. For the same compound, the Cooperativity in [3] is above 2; in [4] it was 0.8; in test [5] it was 2; in test [6], 0.8; in test [11], above 2; in test [12], below 0.2. Also, the Cooperativity in test [15] was found to be 2; in test [16], 0.8.
